From ChEMBL document CHEMBL6074622, “8-l-Cystinyl Bis(1,8-diazaspiro[4.5]decane) as an Orally Bioavailable l-Cystine Crystallization Inhibitor for Cystinuria” (ACS Med Chem Lett, 2024) come the findings set out here.

By EC50 is commonly meant the concentration giving half of the maximal effect. Usually Cmax stands for the peak of the concentration-time curve.

Structures are written as SMILES.

The test system of series [1] is Cystine. The series can be described thus: Inhibition of L-cystine crystallization in millipore water at room temperature incubated for 72 hrs. The essentials: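 Supersaturated L-cystine (2.9 mM) in Millipore water was incubated with varying inhibitor concentrations for 72 h at room temperature and then centrifuged. L-cystine remaining in the supernatant was measured. EC50 was taken from dose–response curves as the concentration giving 50% inhibition of crystallization.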

Series [2] has as its system Cystine. Put plainly: Inhibition of L-cystine crystallization in aqueous solution assessed as ratio of step velocity in presence of compound to step velocity measured initially in absence of compound at 15 uM by atomic force microscopic analysis. The essentials: (§1)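 AFM on the {0001} face of L-cystine crystals. Crystals were regrown for 20 min under flowing supersaturated 2 mM L-cystine (20 mL/h). {1010} step velocity was measured without inhibitor (V0), then with inhibitor at 15, 30 or 45 μM (V). Images were taken about 25 min after inhibitor injection. Result reported as a V/V0 range.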

Series [3] deals with Cystine. Put plainly: Inhibition of L-cystine crystallization in aqueous solution assessed as ratio of step velocity in presence of compound to step velocity measured initially in absence of compound at 45 uM by atomic force microscopic analysis. The procedure, abridged: as §1
Series [4] relates to Cystine. The series can be described thus: Inhibition of L-cystine crystallization in aqueous solution assessed as ratio of step velocity in presence of compound to step velocity measured initially in absence of compound at 30 uM by atomic force microscopic analysis. The essentials: as §1
Series [5] can be described thus: Oral bioavailability in Slc3a1-knockout mouse at 150 micromol/kg or 30 micromol/kg measured upto 24 hrs by LC-MS/MS analysis. To be noted: in vivo, at 150 µmol/kg. In kind it is ADME, organism-based. The procedure, abridged:
(§2)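 Male Slc3a1-knockout mice (4 per route) dosed once by oral gavage in normal saline (150 μmol/kg) or by tail vein injection (30 μmol/kg). Saphenous-vein blood drawn into heparinized capillaries before dosing and at 5, 15, 30 min and 1, 4, 8, 24 h. Plasma stored at −80 °C. Parent and mixed-disulfide metabolite M1 quantitated by LC-MS/MS against synthetic M1. Oral bioavailability derived from oral versus iv exposure.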

Series [6] is described as follows: Oral bioavailability in Slc3a1-knockout mouse by measuring total parent compound and (2R)-2-amino-3-[[(2R)-2-amino-3-(1,8-diazaspiro[4.5]decan-8-yl)-3-oxo-propyl]disulfanyl]propanoic acid metabolite at 150 micromol/kg or 30 micromol/kg measured upto 24 hrs by LC-MS/MS analysis. Type of series: ADME, organism-based. The following applies: in vivo, at 150 µmol/kg. The procedure, abridged:
as §2

The nature of series [7]: Drug metabolism in Slc3a1-knockout mouse assessed as (2R)-2-amino-3-[[(2R)-2-amino-3-(1,8-diazaspiro[4.5]decan-8-yl)-3-oxo-propyl]disulfanyl]propanoic acid metabolite formation. In kind it is ADME.
Series [8] is described as follows: Oral bioavailability in Slc3a1-knockout mouse by measuring (2R)-2-amino-3-[[(2R)-2-amino-3-(1,8-diazaspiro[4.5]decan-8-yl)-3-oxo-propyl]disulfanyl]propanoic acid metabolite at 150 micromol/kg or 30 micromol/kg measured upto 24 hrs by LC-MS/MS analysis. Type of series: ADME, organism-based. To be noted: in vivo, at 150 µmol/kg. The procedure, abridged: as §2
Series [9] can be described thus: Cmax in Slc3a1-knockout mouse by measuring (2R)-2-amino-3-[[(2R)-2-amino-3-(1,8-diazaspiro[4.5]decan-8-yl)-3-oxo-propyl]disulfanyl]propanoic acid metabolite at 150 micromol/kg, po or 30 micromol/kg, iv measured upto 24 hrs by LC-MS/MS analysis. The following applies: in vivo, dose 150 µmol/kg. In kind it is ADME, organism-based. The procedure, abridged:
as §2

Series [10] in a line: Observed apparent oral clearance in Slc3a1-knockout mouse by measuring (2R)-2-amino-3-[[(2R)-2-amino-3-(1,8-diazaspiro[4.5]decan-8-yl)-3-oxo-propyl]disulfanyl]propanoic acid metabolite at 150 micromol/kg or 30 micromol/kg measured upto 24 hrs by LC-MS/MS analysis. Type of series: ADME. To be noted: in vivo, dose 150 µmol/kg. The essentials: as §2
Series [11] is described as follows: AUC (0 to t) in Slc3a1-knockout mouse at 150 micromol/kg, po or 30 micromol/kg, iv measured upto 24 hrs by LC-MS/MS analysis. In kind it is ADME, organism-based. The following applies: in vivo, dose 150 µmol/kg. The procedure, abridged:
as §2

A short description of series [12]: AUC (0 to t) in Slc3a1-knockout mouse by measuring total parent compound and (2R)-2-amino-3-[[(2R)-2-amino-3-(1,8-diazaspiro[4.5]decan-8-yl)-3-oxo-propyl]disulfanyl]propanoic acid metabolite at 150 micromol/kg, po or 30 micromol/kg, iv measured upto 24 hrs by LC-MS/MS analysis. Type of series: ADME, organism-based. To be noted: in vivo, dose 150 µmol/kg. The procedure, abridged:
as §2

A short description of series [13]: Half life in Slc3a1-knockout mouse by measuring (2R)-2-amino-3-[[(2R)-2-amino-3-(1,8-diazaspiro[4.5]decan-8-yl)-3-oxo-propyl]disulfanyl]propanoic acid metabolite at 150 micromol/kg, po or 30 micromol/kg, iv measured upto 24 hrs by LC-MS/MS analysis. In kind it is ADME, organism-based. To be noted: in vivo, dose 150 µmol/kg. The procedure, abridged:
as §2

Series [14] is described as follows: Toxicity in SLC3A1-knockout male mouse assessed as animal death at 150 micromol/kg, po administered daily for 8 weeks. In kind it is organism-based. The following applies: in vivo, 1344 h, dose 150 µmol/kg. The procedure, abridged:
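Slc3a1-knockout male mice, 6 weeks old, bred by Slc3a1 × Slc3a1 mating; one pup per mating treated, one or more littermates as controls. Compound dissolved in water (18.9 mg/mL) and given by daily gavage of 100 μL (150 μmol/kg) for 8 weeks; controls received 100 μL water. Mice were sacrificed at study end, and kidneys and bladders were weighed.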

Series [15] can be described thus: Cmax in Slc3a1-knockout mouse at 150 micromol/kg, po or 30 micromol/kg, iv measured upto 24 hrs by LC-MS/MS analysis. In kind it is ADME, organism-based. To be noted: in vivo, dose 150 µmol/kg. The essentials:
as §2

The nature of series [16]: Observed apparent volume of distribution during terminal phase in Slc3a1-knockout mouse by measuring (2R)-2-amino-3-[[(2R)-2-amino-3-(1,8-diazaspiro[4.5]decan-8-yl)-3-oxo-propyl]disulfanyl]propanoic acid metabolite at 150 micromol/kg, po or 30 micromol/kg, iv measured upto 24 hrs by LC-MS/MS analysis. Type of series: ADME, organism-based. To be noted: in vivo, dose 150 µmol/kg. The procedure, abridged:
as §2

Series [17] in a line: Toxicity in SLC3A1-knockout male mouse assessed as body weight at 150 micromol/kg, po administered daily for 8 weeks (reference value: 20.3 +/- 2.1 g). To be noted: in vivo, 1344 h, dose 150 µmol/kg. Type of series: organism-based.
Series [18] can be described thus: AUC (0 to t) in Slc3a1-knockout mouse by measuring (2R)-2-amino-3-[[(2R)-2-amino-3-(1,8-diazaspiro[4.5]decan-8-yl)-3-oxo-propyl]disulfanyl]propanoic acid metabolite at 150 micromol/kg, po or 30 micromol/kg, iv measured upto 24 hrs by LC-MS/MS analysis. In kind it is ADME, organism-based. The following applies: in vivo, dose 150 µmol/kg. The procedure, abridged:
as §2

Series [19] can be described thus: Toxicity in SLC3A1-knockout male mouse assessed as increase in body weight at 150 micromol/kg, po administered daily for 8 weeks. In kind it is organism-based. To be noted: in vivo, 1344 h, at 150 µmol/kg.
Series [20] is described as follows: Drug level in SLC3A1-knockout mouse urine assessed as (2R)-2-amino-3-[[(2R)-2-amino-3-(1,8-diazaspiro[4.5]decan-8-yl)-3-oxo-propyl]disulfanyl]propanoic acid metabolite concentration in urine at 150 micromol/kg, po measured after 24 hrs. Type of series: ADME, organism-based. To be noted: in vivo, dose 150 µmol/kg, read-out: Ct. The essentials: (§3)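 Urine was collected 24 and 48 h after dosing. Parent and mixed-disulfide metabolite were measured, with the metabolite quantitated against chemically synthesized standard.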

In series [21] the test system is Cystine. Put plainly: In-vivo inhibition of L-cystine crystallization in SLC3A1-knockout male mouse assessed as reduction in stone formation in bladder at 150 micromol/kg, po administered daily for 8 weeks. In kind it is functional, organism-based. Set-up: scale not given: the % may be the effect or the level left. The following applies: dose 150.0 µmol/kg.
A short description of series [22]: Drug level in SLC3A1-knockout mouse urine assessed as (2R)-2-amino-3-[[(2R)-2-amino-3-(1,8-diazaspiro[4.5]decan-8-yl)-3-oxo-propyl]disulfanyl]propanoic acid metabolite concentration in urine at 30 micromol/kg, iv measured after 24 hrs. Type of series: ADME, organism-based. To be noted: in vivo, dose 30 µmol/kg, read-out: Ct. The procedure, abridged: as §3
Series [23] in a line: Toxicity in SLC3A1-knockout male mouse assessed as animal death at 150 micromol/kg, po administered daily for 4 weeks. Type of series: organism-based. The following applies: in vivo, 672 h, dose 150 µmol/kg.
Series [24] can be described thus: Observed apparent oral clearance in Slc3a1-knockout mouse at 150 micromol/kg or 30 micromol/kg measured upto 24 hrs by LC-MS/MS analysis. Type of series: ADME. The following applies: in vivo, dose 150 µmol/kg. The essentials:
as §2

Series [25] in a line: Half life in Slc3a1-knockout mouse at 150 micromol/kg, po or 30 micromol/kg, iv measured upto 24 hrs by LC-MS/MS analysis. The following applies: in vivo, dose 150 µmol/kg. Type of series: ADME, organism-based. The essentials: as §2
Series [26] in a line: Observed apparent volume of distribution during terminal phase in Slc3a1-knockout mouse at 150 micromol/kg, po or 30 micromol/kg, iv measured upto 24 hrs by LC-MS/MS analysis. In kind it is ADME, organism-based. To be noted: in vivo, dose 150 µmol/kg. The procedure, abridged: as §2

`COC(=O)[C@@H](N)CSSC[C@H](N)C(=O)OC`: the EC50 with Cystine [1] was 3530 nM. Besides, the Ratio came to 0.4 in the series with Cystine [2], 0.21 with Cystine [3] and 0.27 in the series on Cystine [4].
Take `CN1CCN(C(=O)[C@@H](N)CSSC[C@H](N)C(=O)N2CCN(C)CC2)CC1`: the F in series [5] was 2.3%; in series [6] it was 18%; in [8], 25%. This compound gave an EC50 in the series with Cystine [1] of 59.8 nM. Moreover, the Ratio was found to be 0.52 in the series with Cystine [2], 0.3 with Cystine [3] and 0.32 in the series on Cystine [4]. Moreover, in [7], the Drug metabolism entry is on record as “metabolite_detected”.
Turning to `N[C@@H](CSSC[C@H](N)C(=O)N1CCC2(CCCN2)CC1)C(=O)N1CCC2(CCCN2)CC1`, the F in [5] is on record as 16%; in series [6], 22%; in [8] it was 27%. Moreover, the figures for the Cmax in series [9] and in [15] were 16.9 µM and 11.4 µM, respectively. For the same compound, the figures for the CL/F_obs in series [10] and in series [24] were 0.003 micromol/kg/nmol/L/hr and 0.008 micromol/kg/nmol/L/hr, respectively. Also, the figures for the AUCt in series [11], in [12] and in series [18] were 18.542 µM·h, 59.505 µM·h and 40.963 µM·h, respectively. The t1/2 stood at 2.4 h in [13] and 0.6 h in series [25]. Besides, the Activity result in [14] was “Non-toxic”; in series [17], 20.3 g; in series [19], 14.6%; in the series on Cystine [21], 8%; in series [23], “Non-toxic”. This compound also showed an EC50 with Cystine [1] of 29.5 nM. For the same compound, the Vz/F obs in series [16] was found to be 0.0108 micromol/kg/nmol/L. In addition, the Ratio turned out to be 0.01 with Cystine [2], 0.01 with Cystine [3] and 0.04 in the series with Cystine [4]. For the same compound, the Drug metabolism result in series [7] is “metabolite_detected”. Further, the concentration in series [20] amounted to 2.1 µM; in series [22], 1 µM. The Vz/F_obs in [26] is 0.007 micromol/kg/nmol/L.
